In ChEMBL document CHEMBL3779898, “3,3'-OH curcumin causes apoptosis in HepG2 cells through ROS-mediated pathway” (Eur J Med Chem, 2016):

Experiments:
HepG2 [1] = assay: Cytotoxicity against human HepG2 cells assessed as reduction in cell viability after 48 hrs by MTT assay; type: functional, cell-based; settings: HepG2, 48 h
Procedure, shortened: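 HepG2 seeded at 3×10^3/well, grown 24 h, then exposed to compounds for 48 h. MTT (0.5 mg/mL) added for 4 h, formazan dissolved in DMSO, absorbance read at 570 nm. IC50 = concentration giving 50% loss of viability; mean ± SD of three determinations.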

HepG2 [2] = assay: Induction of apoptosis in human HepG2 cells assessed as early apoptotic cells at 5 mM after 24 hrs by Annexin V-FITC/propidium iodide staining based flow cytometry (reference value: 2.8%); type: functional
Procedure, shortened: (§1)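 HepG2 plated at 5×10^5/well, grown 24 h, then treated 24 h; where indicated, 1 h pretreatment with 5 mM GSH or NAC. Cells stained with Annexin V-FITC/PI; 10,000 cells per sample analysed by flow cytometry into early apoptotic, late apoptotic and necrotic quadrants; triplicate.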

HepG2 [3] = assay: Induction of apoptosis in human HepG2 cells assessed as late apoptotic cells at 5 mM after 24 hrs by Annexin V-FITC/propidium iodide staining based flow cytometry (reference value: 5.4%); type: functional; procedure, shortened: as §1
HepG2 [4] = assay: Induction of apoptosis in human HepG2 cells assessed as necrotic cells at 5 mM after 24 hrs by Annexin V-FITC/propidium iodide staining based flow cytometry (reference value: 1.6%); type: functional; procedure, shortened: as §1

Row | SMILES | IC50 (HepG2 [1]) [µM] | other results
1 | O=C(/C=C/c1ccccc1C(F)(F)F)CC(=O)/C=C/c1ccccc1C(F)(F)F | > 200 | –
2 | COc1ccccc1/C=C/C(=O)CC(=O)/C=C/c1ccccc1OC | 125 | –
3 | O=C(/C=C/c1ccc(O)cc1)CC(=O)/C=C/c1ccc(O)cc1 [BISDEMETHOXYCURCUMIN] | 75.5 | –
4 | O=C(/C=C/c1cccc(C(F)(F)F)c1)CC(=O)/C=C/c1cccc(C(F)(F)F)c1 | > 200 | –
5 | N[C@@H](CCC(=O)N[C@@H](CS)C(=O)NCC(=O)O)C(=O)O [GLUTATHIONE] | – | Activity (HepG2 [2]): 2.5%; Activity (HepG2 [3]): 5.5%; Activity (HepG2 [4]): 2.1%
6 | COc1ccc(/C=C/C(=O)CC(=O)/C=C/c2ccc(OC)cc2)cc1 | > 200 | –
7 | COc1cc(/C=C/C(=O)CC(=O)/C=C/c2ccc(O)c(OC)c2)ccc1O [CURCUMIN] | 52.3 | –
